Where “and” joins values, the source holds several entries; their conditions need not be identical. Equal values may be shown once. Read-outs that look alike come from different tables or passages of the source. Marks after values point to notes of the source that are not given here.
Key:
PCP hydroxylase [1] = biological target: T1, PCP hydroxylase (Sphingobium chlorophenolicum, UniProt P42535); experiment: HPLC analysis of the products formed by PCP hydroxylase; assay type: biochemical; conditions: for PCP, reaction components after 1 min incubation at room temperature / TCHQ, reaction components after 1 min incubation at room temperature / THTH, reaction components after 1 min incubation at room temperature / TCP, reaction components after 1 min incubation at room temperature: reactant 100 μM, PCP hydroxylase 10 μM, NADPH 300 μM
T1 sequence (P42535 1-538): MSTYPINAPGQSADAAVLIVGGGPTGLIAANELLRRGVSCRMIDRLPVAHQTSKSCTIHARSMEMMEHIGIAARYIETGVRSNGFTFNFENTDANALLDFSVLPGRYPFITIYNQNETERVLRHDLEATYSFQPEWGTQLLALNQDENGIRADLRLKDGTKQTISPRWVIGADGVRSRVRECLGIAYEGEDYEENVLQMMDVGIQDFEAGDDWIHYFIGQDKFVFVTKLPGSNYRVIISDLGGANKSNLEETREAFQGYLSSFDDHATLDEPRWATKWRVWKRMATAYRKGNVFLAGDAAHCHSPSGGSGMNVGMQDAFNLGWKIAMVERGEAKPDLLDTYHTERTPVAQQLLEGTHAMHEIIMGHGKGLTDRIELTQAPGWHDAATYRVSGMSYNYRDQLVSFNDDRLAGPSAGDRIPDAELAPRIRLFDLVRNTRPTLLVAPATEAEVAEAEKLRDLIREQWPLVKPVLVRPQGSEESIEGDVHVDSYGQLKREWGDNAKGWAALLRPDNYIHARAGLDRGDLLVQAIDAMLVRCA
Outline: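 His6-tagged enzyme expressed in E. coli M15(pReP4). Substrate (100 μM) in 50 mM potassium phosphate pH 7.5 with 25 μM ascorbate, plus 6 mM β-ME where included to trap TCBQ as THTH. Enzyme (10 μM) and NADPH (300 μM) added as indicated, 1 min at room temperature. Quenched into ethyl acetate with p-nitrophenol internal standard, dried, redissolved in TFA/acetonitrile; HPLC detection at 295, 310 and 350 nm.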

PCP hydroxylase [2] = biological target: T1, PCP hydroxylase; experiment: Spectroscopic assays of enzyme activity, steady-state kinetic parameters; assay type: biochemical; conditions: 160 μM NADPH; for kcat for hydroxylation reaction: in the presence of 6 mM β-ME, ambient O2 (apparent)
PCP hydroxylase [3] = biological target: T1, PCP hydroxylase; assay type: biochemical; conditions: 100 μM substrate, 160 μM NADPH
PCP hydroxylase [4] = biological target: T1, PCP hydroxylase; experiment: Hydrogen peroxide assay; assay type: biochemical; conditions: 100 μM substrate, 160 μM NADPH
Outline: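 Reaction samples or H2O2 standards were added to freshly prepared reagent (250 μM Fe(II) ammonium sulfate, 25 mM H2SO4, 100 μM xylenol orange, 100 mM sorbitol) and incubated 30–45 min at room temperature. A560 was read against a prior standard curve. Reactions contained substrate or effector (100 μM) and NADPH (160 μM), run in triplicate; average rates came from at least three separate experiments.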

PCP hydroxylase [5] = conditions: cited from earlier work
[6] = phenolic proton, in solution; cited from earlier work
PCP hydroxylase [7] = biological target: T1, PCP hydroxylase; experiment: Determination of dissociation constants by absorbance spectroscopy; assay type: binding; conditions: titration at constant enzyme concentration
SEC = biological target: the molecule itself; experiment: SEC
[8] = in the presence of 5 mM ascorbate

In the case of `Oc1c(Cl)c(Cl)c(Cl)c(Cl)c1Cl` [PCP, pentachlorophenol], the “PCP, reaction components after 1 min incubation at room temperature” value (PCP hydroxylase [1]; no β-ME, 25 μM ascorbate) is reported as 75 ± 1, the “TCHQ, reaction components after 1 min incubation at room temperature” value (“TCHQ, reaction components” for short) (PCP hydroxylase [1]; no β-ME, 25 μM ascorbate) is reported as 18 ± 1 and the “PCP, reaction components after 1 min incubation at room temperature” value (PCP hydroxylase [1]; β-ME 6, 25 μM ascorbate) is reported as 70 ± 2. The “THTH, reaction components after 1 min incubation at room temperature” value (“THTH, reaction components” below) (PCP hydroxylase [1]; β-ME 6, 25 μM ascorbate) was 28 ± 2, the “kcat for hydroxylation reaction” value (PCP hydroxylase [2]) was 0.024 s^−1 and 0.024 ± 0.002^a,b s^−1 and the NADPH /product (PCP hydroxylase [3]; [8]) was 1.3^b. For the same molecule, the NADPH disappearance (PCP hydroxylase [3]; [8]) was 0.025 ± 0.001^b s^−1, the Product appearance (PCP hydroxylase [3]; [8]) was 0.020 ± 0.003^b s^−1 and the H2O2 appearance (PCP hydroxylase [4]) was 0.0070 ± 0.0009 s⁻¹. For the same molecule, the “NADPH consumed for each PCP consumed” value (PCP hydroxylase [5]) was 2 equivalents, the “O2 consumed for each PCP consumed” value (PCP hydroxylase [5]) was 1.4 equivalents and the pKa [6] was 4.5.

With `Oc1c(Cl)c(Cl)c(O)c(Cl)c1Cl` [TCHQ, tetrachlorohydroquinone] the “conversion to THTH” value (PCP hydroxylase [1]; incubation with the enzyme in the presence of NADPH and β-ME for one minute) was 23%, the “TCHQ, reaction components” value (PCP hydroxylase [1]; β-ME 6, 25 μM ascorbate) was 77 ± 2 and the “THTH, reaction components” value (PCP hydroxylase [1]; β-ME 6, 25 μM ascorbate) was 23 ± 2. The “Dissociation constants (in words)” value (PCP hydroxylase [7]) was “low micromolar range”, the “concentration above which substrate inhibition is seen” value (PCP hydroxylase [2]; 6 mM β-ME) was greater than 40 µM and the “kcat for hydroxylation reaction” value (PCP hydroxylase [2]) was > 0.015^a,b s^−1. The NADPH /product (PCP hydroxylase [3]; in the presence of 6 mM β-ME) was 6.3^c, the NADPH disappearance (PCP hydroxylase [3]; in the presence of 6 mM β-ME) was 0.030 ± 0.003^c s^−1 and the Product appearance (PCP hydroxylase [3]; in the presence of 6 mM β-ME) was 0.0048 ± 0.0004^c s^−1. For the same molecule, the H2O2 appearance (PCP hydroxylase [4]) was 0.035 ± 0.005 s⁻¹.

In the case of `Oc1cc(Cl)c(Cl)c(Cl)c1` [3,4,5-triCP, 3,4,5-trichlorophenol], the NADPH disappearance (PCP hydroxylase [3]) is reported as 0.012 ± 0.001 s⁻¹, the Product appearance (PCP hydroxylase [3]) is reported as “none” and the “extent of uncoupling (in words)” value (PCP hydroxylase [3]) is reported as “complete uncoupling”.

In the case of `Oc1c(Cl)cccc1Cl` [2,6-DCP, 2,6-dichlorophenol], the NADPH /product (PCP hydroxylase [3]) is reported as 0.9, the NADPH disappearance (PCP hydroxylase [3]) is reported as 0.051 ± 0.004 s⁻¹ and the Product appearance (PCP hydroxylase [3]) is reported as 0.060 ± 0.002 s⁻¹. For the same molecule, the “extent of uncoupling (in words)” value (PCP hydroxylase [3]) was “no uncoupling” and the H2O2 appearance (PCP hydroxylase [4]) was 0.0011 ± 0.0002 s⁻¹.

With `Oc1ccc(Cl)c(Cl)c1` [3,4-DCP] the NADPH disappearance (PCP hydroxylase [3]) was 0.0045 ± 0.0010 s⁻¹, the Product appearance (PCP hydroxylase [3]) was “none” and the “extent of uncoupling (in words)” value (PCP hydroxylase [3]) was “complete uncoupling”.

With `Oc1c(Cl)cc(Cl)cc1Cl` [2,4,6-triCP, 2,4,6-trichlorophenol] the NADPH /product (PCP hydroxylase [3]; [8]) was 1.5^b, the NADPH disappearance (PCP hydroxylase [3]; [8]) was 0.0048 ± 0.003^b s^−1 and the Product appearance (PCP hydroxylase [3]; [8]) was 0.0033 ± 0.0002^b s^−1. For the same molecule, the H2O2 appearance (PCP hydroxylase [4]) was 0.0012 ± 0.0002 s⁻¹.

With `Oc1c(Cl)c(Cl)cc(Cl)c1Cl` [TCP, 2,3,5,6-tetrachlorophenol] the “TCHQ, reaction components” value (PCP hydroxylase [1]; no β-ME, 25 μM ascorbate) was 78 ± 11, the “TCP, reaction components after 1 min incubation at room temperature” value (PCP hydroxylase [1]; no β-ME, 25 μM ascorbate) was 10 ± 1 and the “TCHQ, reaction components” value (PCP hydroxylase [1]; β-ME 6, 25 μM ascorbate) was 75 ± 8. For the same molecule, the “TCP, reaction components after 1 min incubation at room temperature” value (PCP hydroxylase [1]; β-ME 6, 25 μM ascorbate) was 10 ± 1, the “THTH, reaction components” value (PCP hydroxylase [1]; β-ME 6, 25 μM ascorbate) was 9 ± 1 and the “Dissociation constants (in words)” value (PCP hydroxylase [7]) was “low micromolar range”. For the same molecule, the “Hill coefficient nH” value (PCP hydroxylase [2]) was 2, the NADPH /product (PCP hydroxylase [3]) was 1.5 and the NADPH disappearance (PCP hydroxylase [3]) was 0.111 ± 0.018 s⁻¹. For the same molecule, the Product appearance (PCP hydroxylase [3]) was 0.076 ± 0.008 s⁻¹ and the H2O2 appearance (PCP hydroxylase [4]) was 0.0132 ± 0.008 s⁻¹.

With `Oc1cc(Cl)cc(Cl)c1` [3,5-DCP, 3,5-dichlorophenol] the NADPH disappearance (PCP hydroxylase [3]) was 0.0079 ± 0.0016 s⁻¹, the Product appearance (PCP hydroxylase [3]) was “none” and the “extent of uncoupling (in words)” value (PCP hydroxylase [3]) was “complete uncoupling”. For the same molecule, the H2O2 appearance (PCP hydroxylase [4]) was 0.0029 ± 0.0006 s⁻¹.

B1: His6-tagged PCP hydroxylase (pentachlorophenol hydroxylase, PcpB) (enzyme, Sphingobium chlorophenolicum, UniProt P42535 1-538, looked up)
chain: MSTYPINAPGQSADAAVLIVGGGPTGLIAANELLRRGVSCRMIDRLPVAHQTSKSCTIHARSMEMMEHIGIAARYIETGVRSNGFTFNFENTDANALLDFSVLPGRYPFITIYNQNETERVLRHDLEATYSFQPEWGTQLLALNQDENGIRADLRLKDGTKQTISPRWVIGADGVRSRVRECLGIAYEGEDYEENVLQMMDVGIQDFEAGDDWIHYFIGQDKFVFVTKLPGSNYRVIISDLGGANKSNLEETREAFQGYLSSFDDHATLDEPRWATKWRVWKRMATAYRKGNVFLAGDAAHCHSPSGGSGMNVGMQDAFNLGWKIAMVERGEAKPDLLDTYHTERTPVAQQLLEGTHAMHEIIMGHGKGLTDRIELTQAPGWHDAATYRVSGMSYNYRDQLVSFNDDRLAGPSAGDRIPDAELAPRIRLFDLVRNTRPTLLVAPATEAEVAEAEKLRDLIREQWPLVKPVLVRPQGSEESIEGDVHVDSYGQLKREWGDNAKGWAALLRPDNYIHARAGLDRGDLLVQAIDAMLVRCA
In the case of B1, the “stoichiometry N” value (SEC) is reported as 2.

Reference: publication PMC4251658 (Biochemistry, 2012)
